Hsp70 activator = switches on Hsp70 transcription. HeLa Hsp70 promoter luciferase reporter, luminescence; scaled: vehicle 0, proteasome-inhibitor control 100%. activation, % at 10 µM. 0.04% of 200,000 active. AID 1203;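 active = activation above the mean across all tested compounds plus 3 SD, cutoff set per campaign, cut at about 5.5% in these data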;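 note: 100% = MG132 at 30 µM as the positive control and 0% = DMSO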
S1P3 antagonist = S1P3 (human) receptor antagonism | Q99500 | CHO S1P3 NFAT-BLA reporter, FRET fluorescence, antagonist mode | inhibition, % at 4.98 µM | 0.27% of 170,000 active | AID 485;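 active = inhibition above the plate cutoff, the mean inhibition of test wells on that plate plus 3 SD, cut at about 28% in these data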;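 note: cells challenged with S1P at its EC80 of 0.8 µM; blue over green emission ratio from cleaved BLA substrate after 4 h stimulation; 0% = S1P-stimulated wells and 100% = unstimulated DMSO-only wells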
Target sequence (Q99500 whole entry, looked up): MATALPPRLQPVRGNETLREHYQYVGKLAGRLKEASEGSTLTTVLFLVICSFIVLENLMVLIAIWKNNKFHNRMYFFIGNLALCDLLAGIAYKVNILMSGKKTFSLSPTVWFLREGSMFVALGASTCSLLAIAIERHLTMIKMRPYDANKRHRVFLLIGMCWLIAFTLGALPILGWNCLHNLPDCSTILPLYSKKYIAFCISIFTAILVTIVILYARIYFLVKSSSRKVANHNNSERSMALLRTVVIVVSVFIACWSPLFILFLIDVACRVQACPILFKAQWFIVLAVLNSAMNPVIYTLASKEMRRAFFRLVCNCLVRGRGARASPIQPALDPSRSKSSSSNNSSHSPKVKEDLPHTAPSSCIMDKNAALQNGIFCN
MDM2 E3 inh = inhibitors of human Mdm2 E3 ubiquitin ligase | cell-based MDM2 ubiquitination luciferase reporter, 2 h; 0 = plate control, 100 = twice control, blank-subtracted | signal enhancement, % at 5 µM | 0.11% of 210,000 active;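 active = signal enhancement of 30% or more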;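 note: luminescence tracks abundance of the self-degrading MDM2-luciferase fusion protein; higher signal means inhibition of MDM2 E3 ligase activity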
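Test system: stable mammalian line carrying autodegrading MDM2–luciferase fusion reporter; quantity: 2000 cells in each well; times: 4 h cell settling then 2 h compound exposure, 37 °C; detection: luminescence with SteadyLite reagent, 15 min at room temperature; evaluation: percent signal gain over controls, blank-subtracted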
CHOP inhibitor = inhibitors of CHOP induction in ER stress response; 3.8% of 220,000 active; inhibition, % at 10 µM; CHO-K1 CHOP-promoter luciferase, tunicamycin-induced, 15-18 h;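 active = compounds that reduced the stress-induced luciferase reporter signal by more than about 70% of percent inhibition, limit read from the data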;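 note: 0% = tunicamycin plus vehicle and 100% = wells without tunicamycin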
* = called active by the depositor; · = not tested or not shown. This is a sample that favours compounds with a hit; in the whole collection about 4% have one here.

SMILES | Hsp70 activator | S1P3 antagonist | MDM2 E3 inh | CHOP inhibitor
COc1ccc(C(=O)NCc2nnc(SCC(=O)Nc3cccc(F)c3)o2)cc1 | 0 | -4 | 25 | 6
COc1ccc(CCNC(=O)COC(=O)c2cnc(C)cn2)cc1OC | 0 | · | 31* | 8
O=C1c2ccccc2CC1(Cc1ccccc1)Cc1ccccc1 | 0 | · | -2 | 33
CCCCC(=O)N/N=C/c1ccc(-c2ccc([N+](=O)[O-])cc2)o1 | 0 | 18 | -7 | 36
COc1ccccc1Nc1nnc(SCC(=O)Nc2cc(C)on2)s1 | 0 | · | -12 | 95*
CN(C(=O)COC(=O)CNC(=O)C12CC3CC(CC(C3)C1)C2)C1CCS(=O)(=O)C1 (stereo unspecified) | 0 | -5 | 3 | 38
O=C(c1ccc(CNc2c(N3CCCC3)c(=O)c2=O)cc1)N1CC=C(c2ccccc2)CC1 | · | -9 | -6 | 30
COc1nc(Nc2ccc(C(C)=O)cc2)nc(OC)n1 | 0 | 14 | -15 | -28
COc1cc(NC(=S)N2CCCCC2C)c(OC)cc1Cl (stereo unspecified) | 0 | 1 | · | 0
CC(=O)c1ccc(N(C(=O)c2csnn2)C(C(=O)NC(C)(C)C)c2cccs2)cc1 (stereo unspecified) | 0 | -2 | 4 | -17
CO/N=C/NC(=O)NOCc1ncc(C(F)(F)F)cc1Cl | 0 | · | -3 | 12
CCOC(=O)/C=c1\s/c(=C\c2ccc3c(c2)OCCO3)c(=O)n1CC(=O)NCC1CCCO1 (stereo unspecified) | 0 | -3 | -11 | 86*
O=S(=O)(Cc1ccccc1Cl)N1CCCCC1 | 0 | 11 | -7 | 1
COc1ccc(NC(=O)Nc2ccon2)c(OC)c1 | 0 | 4 | -13 | 2
Cc1cc(C)cc(OCC(=O)N2N=C(C(F)(F)F)CC2(O)C(C)(C)C)c1 (stereo unspecified) | 0 | · | -17 | 78*
COc1cccc(C(=O)Nc2cccc(C(=O)NCC(C)C)c2)c1 | 0 | -6 | -15 | 6
CC(C)OC(=O)CC(=O)CSc1nc2c(cc1C#N)CCCCCC2 | 0 | · | -1 | 31
C=CCn1cnc2scc(-c3ccc(C)cc3)c2c1=O | 0 | · | -2 | 75*
CCN(CC)C(=N)N1c2ccccc2CCC1C (stereo unspecified) | 0 | -5 | -11 | 15
COc1ccccc1C(=O)NC(=S)NNC(=O)c1sc2ccccc2c1Cl | 0 | -12 | -5 | 89*
O=c1[nH]c(NCCCO)nc2c1C1(CCCC1)Cc1ccccc1-2 | 0 | -18 | -4 | 55
O=C1c2ccccc2C(=O)N1CCc1csc(-c2cccc(F)c2)n1 | 0 | · | -5 | 82*
Cc1nc(N2CCC(C)CC2)c2c(C)c(C(=O)Nc3ccc(C)c(F)c3)sc2n1 | 0 | 0 | -6 | 71*
CS(=O)(=O)c1ccc(S(=O)CC(=O)Oc2ccc(Cl)cc2)c([N+](=O)[O-])c1 (stereo unspecified) | 0 | -15 | 3 | 108*
COc1ccccc1Nc1ccc(Nc2ccccc2OC)nn1 | 0 | 21 | 2 | -7
SMILES | Hsp70 activator | S1P3 antagonist | MDM2 E3 inh | CHOP inhibitor
CCc1ccc(/C=C/C(=O)C2C(=O)c3ccccc3C2=O)cc1 | 0 | · | -73 | 90*
Cc1cc(C(=O)N/N=C/c2cc(Br)ccc2OC(=O)c2ccc(Br)cc2)n[nH]1 | 0 | -9 | -13 | 67
Cc1cccc(C(C)C)c1NC(=O)COC(=O)c1cccc(S(=O)(=O)N2CCc3ccccc3C2)c1 | 0 | -9 | -18 | 85*
COc1ccc(/C=C/C(=O)c2ccccc2)cc1COc1ccc(F)cc1 | 0 | · | -8 | 6
CCCCCCn1c(SCC(=O)Nc2cc(C)on2)nc2ccccc2c1=O | 0 | -19 | -16 | 75*
COc1ccccc1S(=O)(=O)CC(O)COc1ccc(C#N)cc1 (stereo unspecified) | 0 | -27 | -3 | 0
N#Cc1c(Nc2ccc(F)cc2)sc(C(=O)c2ccc(F)cc2)c1N | 0 | · | -10 | 76*
O=C(COc1cccc(Cl)c1)N/N=C\c1cc2ccccc2nc1Cl | 0 | -8 | -6 | 78*
COc1nc(Nc2cccc(C)c2)nc(N2CCCCC2)n1 | 0 | 38 | -4 | 71*
C=CCNc1nc(N)c(C(=C(C#N)C#N)c2ccc(Br)cc2)s1 | 0 | -2 | 1 | 81*
O=c1c2ccccc2sn1-c1ccc(S(=O)(=O)N2CCCC2)cc1 | 0 | -6 | -15 | 87*
Cc1ccc(CNC(=O)c2ccc3c(=O)n4c(-c5ccc(C)cc5)csc4nc3c2)cc1 | · | · | -10 | 79*
CCOc1ccc(/C=N/NC(=O)COc2ccccc2-c2ccccc2)cc1 | 0 | · | -7 | 78*
CCOC(=O)c1cc(-c2ccccc2)n(CC(=O)Nc2ccc(OC)cc2)c1C | 0 | 1 | -1 | 75*
Cc1cc(-c2nnnn2-c2ccc(F)cc2)no1 | · | -15 | -17 | 10
COc1cc2c(cc1OC)CN(C(=O)c1ccc(S(=O)(=O)N(C)c3ccccc3)cc1)CC2 | 0 | 1 | 5 | 39
CCOc1ccccc1NC(=O)CCC(=O)Nc1ccccc1OCC | 0 | · | -10 | 16
COC(=O)c1ccc(COC(=O)CNS(=O)(=O)c2ccc(C)cc2)cc1 | 0 | -8 | 1 | 29
Cc1cccc(/C=C2\CCC(=C3SCCCS3)C2=O)c1 | 0 | · | -92 | 78*
Cc1cc(C)c2c(N)c(C(=O)Nc3ncc(C)s3)sc2n1 | -1 | · | -91 | 96*
Cc1cc(N2C3CCC2CC(O)(c2ccc(F)cc2)C3)nc(-c2ccccc2)n1 (stereo unspecified) | 0 | -12 | -13 | 72*
COc1cc(N/N=C(\C)c2ccc(N)cc2)nc(-c2ccccc2)n1 | 0 | 8 | -17 | 81*
CC1CN=C(c2cccn2Cc2ccc(F)cc2Cl)O1 (stereo unspecified) | 0 | -20 | -10 | 72*
Cc1ccc(C(C)C)c(OCC(=O)NN=C2CCCCCCC2)c1 | 0 | -2 | -10 | 83*
CCC1C/C(=C\c2cccnc2)C(=O)/C(=C/c2cccnc2)C1 (stereo unspecified) | 25* | -8 | 19 | 106*
FC(F)(F)c1nnc2ccc(N3CCOCC3)nn12 | 0 | -15 | -10 | 46
CCC(C)NC(=O)CN(c1cc(C)cc(C)c1)S(=O)(=O)c1c(C)[nH]c(=O)[nH]c1=O (stereo unspecified) | · | -8 | -3 | -6
COc1cccc(OCC(Cn2cnc3ccccc32)OC(C)=O)c1 (stereo unspecified) | 0 | -11 | -10 | -5
COc1ccc(N2C(=O)CC(c3ccc(OC(C)C)cc3)C2=O)cc1 (stereo unspecified) | · | -28 | -3 | 73*
CCc1c(C(C)S(=O)(=O)c2ccccc2)[nH]c(=O)n1CC (stereo unspecified) | 0 | -14 | 1 | 3
